KCNQ1 inh: human KCNQ1 channel inhibition. hit rate 1.3% among 310,000. B-score at 10 µM. CHO-K1 KCNQ1, FluxOR thallium flux fluorescence; hits give high values. P51787. AID 2642;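 active means compounds whose thallium flux B-score, printed positive for inhibition, exceeds three library SD while starting fluorescence stays within three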;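 further: channel opened by potassium depolarization with thallium stimulus after 20 min compound exposure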
KCNQ1 act: human KCNQ1 channel potentiation or activation | CHO-K1 KCNQ1, thallium flux FluxOR fluorescence; hits give high values | B-score at 10 µM | hit rate 0.35% among 310,000;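 active means fluorescence ratio B-score, a plate-corrected score, at least three library SD, with initial intensity B-score within 5 SD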
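Schedule – 37 °C overnight plating, 90-min dark dye load, 20-min compound pretreatment · System – stable KCNQ1 CHO-K1 line · Probe or stimulus – thallium- and potassium-containing depolarizing buffer · Measured by – kinetic FluxOR fluorescence, 10 s baseline plus 110 s post-stimulus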
hERG protect: hERG (human) protection from proarrhythmic block | CHO-hERG, FluxOR thallium flux, dofetilide IC70 present | activation (rescue from dofetilide block), less the hit threshold, % at 10 µM | hit rate 0.51% among 310,000;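 active means activation above the mean of controls blocked by dofetilide plus 5 SD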;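 further: thallium influx through hERG after potassium depolarization seen as dye fluorescence rise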
KCNK3 inh: human KCNK3 channel inhibition, primary screen. O14649. CHO-KCNK3 thallium flux, FluxOR fluorescence; hits give low values. B-score at 10 µM. hit rate 0.84% among 340,000. AID 602410;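 active means B-score under library mean minus 4 SD, starting fluorescence ratio at most library mean plus 5 SD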;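 further: more negative B-score means stronger inhibition of thallium flux through KCNK3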
KCNK9 block: inhibitors of human KCNK9 two-pore domain potassium channel; Q9NPC2; HEK293 KCNK9, FluxOR thallium flux fluorescence; hits give low values; B-score at 10 µM; hit rate 1.2% among 310,000;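 active means ratio B-score over 3 SD below the library mean, with starting fluorescence within 5 SD of its mean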;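 further: negative B-score means less thallium flux so channel inhibition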
Target sequence (Q9NPC2 whole entry, looked up, the tested form may be a part): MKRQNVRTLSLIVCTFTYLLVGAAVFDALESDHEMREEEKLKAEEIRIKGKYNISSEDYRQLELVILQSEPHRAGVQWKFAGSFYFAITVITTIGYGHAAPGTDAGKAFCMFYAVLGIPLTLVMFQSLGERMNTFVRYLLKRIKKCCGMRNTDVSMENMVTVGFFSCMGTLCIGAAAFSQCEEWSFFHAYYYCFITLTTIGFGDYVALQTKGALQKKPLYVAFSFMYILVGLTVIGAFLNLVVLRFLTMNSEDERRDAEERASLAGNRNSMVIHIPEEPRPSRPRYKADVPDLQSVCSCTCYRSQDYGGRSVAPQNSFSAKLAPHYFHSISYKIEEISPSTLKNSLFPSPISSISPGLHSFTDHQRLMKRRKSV
KCNK9 inh conf: human KCNK9 inhibitor confirmation | shares compounds with KCNK9 block | HEK293 KCNK9 cells, FluxOR thallium flux fluorescence | inhibition, % at 10 µM | hit rate 43% among 4,900;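 active means thallium signal inhibited by more than 5 SD of the compound-free buffer control wells, on both duplicate plates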;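 further: 0% = assay buffer control wells without compound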
Kir21 sel: mouse Kir2.1 off-target activity of KCNK9 modulators; shares compounds with KCNK9 block; Kir2.1 cells, FluxOR thallium flux fluorescence; inhibition, % at 10 µM; hit rate 4% among 4,900;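 active means thallium signal drop more than 5 SD beyond the mean of the no-compound control wells, seen in both duplicate plates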;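 further: signal is fluorescence rise after thallium addition divided by baseline fluorescence; plate controls were assay buffer only for no effect and full block by chlorpromazine control for full effect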
HEK293 Tl ctr: second check of KCNK9 modulator effects in non-induced HEK293 cells. shares compounds with KCNK9 block. FluxOR thallium flux. hit rate 40% among 4,900. inhibition, % at 10 µM. AID 492997;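 active means thallium signal drop beyond 5 SD of the untreated control mean, on both duplicate plates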;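 further: plate controls were buffer only IC0 wells for no effect and SID17386958 at its maximal inhibitory level for full effect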
An asterisk follows results filed as active; i = inactive; . = not tested or not shown. This is a sample that favours compounds with a hit; in the whole collection about 3.1% have one here.

SMILES	KCNQ1 inh	KCNQ1 act	hERG protect	KCNK3 inh	KCNK9 block	KCNK9 inh conf	Kir21 sel	HEK293 Tl ctr
Cc1cccc(S(=O)(=O)N2CCN(Cc3ccc4c(c3)OCO4)CC2)c1	i	i	-7.5	i	i	i	i	i
O=C(NCC1OCCCN1S(=O)(=O)c1cc(F)ccc1F)C(=O)NC1CCCCCC1 (stereo not given)	i	i	-10.7	i	i	.	.	.
N#C/C(=C/c1ccc(N2CCCCCC2)o1)c1ccc(F)cc1	i	i	-13.6	-10.6*	-9.25*	58.5%*	i	70.5%*
Cc1ccc(NC(=S)NNC(=O)c2ccc(N3CCOCC3)c([N+](=O)[O-])c2)cc1Cl	6*	i	-6.7	i	i	i	i	i
Cc1ccccc1OCCN1CCC(Cc2ccccc2)CC1	i	i	-14.2	i	i	i	i	i
O=C(NNC(=O)c1cccc(Br)c1)Nc1ccc(Cl)cc1	i	i	-7.8	i	i	.	.	.
Cc1ccc(C(=O)O)cc1N=Cc1cc(Br)cc(Br)c1O	i	i	-21.7	i	i	.	.	.
O=C(N/N=C/c1ccncc1)c1ccccc1OCc1ccc(Br)cc1	i	i	-9.4	i	-8.93*	i	i	i
Oc1ccc(/C=N/n2c(COc3ccccc3)n[nH]c2=S)c(O)c1	i	i	-15.2	i	-8.3*	47.5%*	i	35.0%*
Cc1ccccc1NC(=O)COc1ccccc1C	i	i	0.9	i	i	.	.	.
CCCc1ccc(-c2cc(C(=O)NC3=NCCS3)c3ccccc3n2)cc1	i	i	-20.8	i	i	.	.	.
O=C(N/N=C/c1cc(Br)ccc1OC(=O)c1ccc(Br)cc1)c1ccncc1	i	i	-11.8	i	-12*	45.0%*	i	34.5%*
COc1ccc(C(=O)CN2CCN(CCN3C(=O)c4cccc5cccc(c45)C3=O)CC2)cc1	i	i	-17.1	i	i	i	i	i
Cc1ccc(NC(=O)c2ncn(CCCN[C@H](C)c3cccc4ccccc34)n2)cc1C	.	.	.	i	.	.	.	.
C/C(=N\NC(=O)c1nn(C)c(C)c1Br)c1ccc(NC(=O)C2CCCC2)cc1	i	i	-7.1	i	-12.1*	68.0%*	i	i
COc1ccc(OCc2cc(C(=O)N3CCN(C4CCCC4)CC3)no2)c(Cl)c1	i	i	-14.0	i	i	i	i	i
Cc1nc(C(=O)N2CCCC(N3CCN(c4ccccc4C)CC3)C2)cs1 (stereo not given)	i	i	-10.0	i	i	i	i	i
CSc1nc(-c2ccccc2)nc(N2CCOCC2)c1C(C)=O	i	i	-7.8	i	i	.	.	.
O=C(Nc1ccc(N2CCN(C(=O)c3ccc(Cl)cc3)CC2)cc1)c1cc2ccccc2o1	i	i	-11.8	i	i	.	.	.
COc1ccc2nc(-c3ccccc3)cc(C(=O)OCC(=O)NC3CC3)c2c1	.	.	.	i	.	.	.	.
Cc1ccc(Cl)cc1N1CCN(S(=O)(=O)c2cccc(S(=O)(=O)N3CCCC3)c2)CC1	i	i	-6.8	-11*	-10.2*	49.0%*	i	32.0%*
COc1ccc(NC(=O)N(CCc2ccccc2)Cc2cc3c(C)cc(C)cc3[nH]c2=O)cc1	i	i	-16.4	i	i	i	i	i
CCOC(=O)CN(C(=O)COc1nc(-c2ccccc2)cc(C)c1C#N)c1ccc(C)cc1	i	i	-9.9	i	i	i	i	i
COc1ccccc1CNS(=O)(=O)c1ccc(-c2cc(C)no2)cc1	i	i	-9.7	i	i	.	.	.
CCn1cnc2c1c(=O)n(Cc1nnc3n1-c1ccccc1SC3)c(=O)n2Cc1ccccc1	i	i	-4.7	i	i	i	i	i
C=CCN(CC=C)C(=O)CN1C(=O)NC(Cc2c[nH]c3ccccc23)C1=O (stereo not given)	i	i	0.1	i	i	.	.	.
Cc1[nH]nc(-c2ccc(O)c(C)c2O)c1Oc1ccccc1	i	i	-17.0	i	-14.2*	33.5%*	i	i
COc1cc(OC)nc(Oc2ccccc2C(=O)Oc2cccc(C)c2)n1	i	i	-0.2	i	-9.5*	34.5%*	i	36.0%*

Bioassay records (PubChem BioAssay)
